Assay results as given in ChEMBL document CHEMBL1126270, “Synthesis of 3-[(2,3-dihydro-1,1,3-trioxo-1,2-benzisothiazol-2-yl)alkyl] 1,4-dihydropyridine-3,5-dicarboxylate derivatives as calcium channel modulators” (J Med Chem, 1992).

Legend:
Oryctolagus cuniculus [1] = species: Oryctolagus cuniculus; test: Blockade of calcium-evoked contractions evaluated in depolarized rabbit aortic strips; format: functional; details: Aorta
In short: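 Male New Zealand rabbit thoracic aorta, helicoidal strips, 2.5 g preload, Krebs–bicarbonate, 37 °C, 95% O2/5% CO2, pH 7.4. After 1 h equilibration, depolarized with 35 mM K+; 1.5 mM Ca2+ added 10 min later, repeated until reproducible. Compound at increasing concentrations from 20 min before and during Ca2+ addition; responses normalized to initial tension; IC50 by Finney method.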

Oryctolagus cuniculus [2] = species: Oryctolagus cuniculus; test: Relative potency evaluated (relative potency = IC50 of compound / IC50 of nifedipine) in rabbit; format: functional
Oryctolagus cuniculus [3] = species: Oryctolagus cuniculus; test: Recovery of the initial contraction of rabbit aortic strips, blocked at 10e-7 M concentration.; details: Aorta
[4] = molecular target: T1, Voltage-dependent L-type calcium channel subunit alpha-1C (Oryctolagus cuniculus, UniProt P15381); test: Blockade of calcium-evoked contractions in depolarized aortic strips; format: functional, tissue-based, Aorta
Oryctolagus cuniculus [5] = species: Oryctolagus cuniculus; test: Relative potency was evaluated. (relative potency = IC50 of compound / IC50 of nifedipine); format: functional
Oryctolagus cuniculus [6] = species: Oryctolagus cuniculus; test: Inhibition of electrically stimulated rabbit left atria contraction.; format: functional
In short: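 Rabbit left atria electrically driven (1 Hz, 10 ms, twice threshold voltage), equilibrated 1–1.5 h. Compounds added cumulatively (10^-10–10^-6 M), diluted from DMSO stocks into Krebs–Henseleit, final DMSO <0.1%. Isometric force recorded; IC50 from contractile force relative to initial control values, with 95% confidence limits.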

[7] = molecular target: T1, Voltage-dependent L-type calcium channel subunit alpha-1C; test: Selectivity index was measured as the IC50 needed to depress the heart beat divided by IC50 needed to block [Ca2+] contractions in rabbit aortic strips; format: functional, tissue-based, Aorta

T1 sequence (P15381 whole entry): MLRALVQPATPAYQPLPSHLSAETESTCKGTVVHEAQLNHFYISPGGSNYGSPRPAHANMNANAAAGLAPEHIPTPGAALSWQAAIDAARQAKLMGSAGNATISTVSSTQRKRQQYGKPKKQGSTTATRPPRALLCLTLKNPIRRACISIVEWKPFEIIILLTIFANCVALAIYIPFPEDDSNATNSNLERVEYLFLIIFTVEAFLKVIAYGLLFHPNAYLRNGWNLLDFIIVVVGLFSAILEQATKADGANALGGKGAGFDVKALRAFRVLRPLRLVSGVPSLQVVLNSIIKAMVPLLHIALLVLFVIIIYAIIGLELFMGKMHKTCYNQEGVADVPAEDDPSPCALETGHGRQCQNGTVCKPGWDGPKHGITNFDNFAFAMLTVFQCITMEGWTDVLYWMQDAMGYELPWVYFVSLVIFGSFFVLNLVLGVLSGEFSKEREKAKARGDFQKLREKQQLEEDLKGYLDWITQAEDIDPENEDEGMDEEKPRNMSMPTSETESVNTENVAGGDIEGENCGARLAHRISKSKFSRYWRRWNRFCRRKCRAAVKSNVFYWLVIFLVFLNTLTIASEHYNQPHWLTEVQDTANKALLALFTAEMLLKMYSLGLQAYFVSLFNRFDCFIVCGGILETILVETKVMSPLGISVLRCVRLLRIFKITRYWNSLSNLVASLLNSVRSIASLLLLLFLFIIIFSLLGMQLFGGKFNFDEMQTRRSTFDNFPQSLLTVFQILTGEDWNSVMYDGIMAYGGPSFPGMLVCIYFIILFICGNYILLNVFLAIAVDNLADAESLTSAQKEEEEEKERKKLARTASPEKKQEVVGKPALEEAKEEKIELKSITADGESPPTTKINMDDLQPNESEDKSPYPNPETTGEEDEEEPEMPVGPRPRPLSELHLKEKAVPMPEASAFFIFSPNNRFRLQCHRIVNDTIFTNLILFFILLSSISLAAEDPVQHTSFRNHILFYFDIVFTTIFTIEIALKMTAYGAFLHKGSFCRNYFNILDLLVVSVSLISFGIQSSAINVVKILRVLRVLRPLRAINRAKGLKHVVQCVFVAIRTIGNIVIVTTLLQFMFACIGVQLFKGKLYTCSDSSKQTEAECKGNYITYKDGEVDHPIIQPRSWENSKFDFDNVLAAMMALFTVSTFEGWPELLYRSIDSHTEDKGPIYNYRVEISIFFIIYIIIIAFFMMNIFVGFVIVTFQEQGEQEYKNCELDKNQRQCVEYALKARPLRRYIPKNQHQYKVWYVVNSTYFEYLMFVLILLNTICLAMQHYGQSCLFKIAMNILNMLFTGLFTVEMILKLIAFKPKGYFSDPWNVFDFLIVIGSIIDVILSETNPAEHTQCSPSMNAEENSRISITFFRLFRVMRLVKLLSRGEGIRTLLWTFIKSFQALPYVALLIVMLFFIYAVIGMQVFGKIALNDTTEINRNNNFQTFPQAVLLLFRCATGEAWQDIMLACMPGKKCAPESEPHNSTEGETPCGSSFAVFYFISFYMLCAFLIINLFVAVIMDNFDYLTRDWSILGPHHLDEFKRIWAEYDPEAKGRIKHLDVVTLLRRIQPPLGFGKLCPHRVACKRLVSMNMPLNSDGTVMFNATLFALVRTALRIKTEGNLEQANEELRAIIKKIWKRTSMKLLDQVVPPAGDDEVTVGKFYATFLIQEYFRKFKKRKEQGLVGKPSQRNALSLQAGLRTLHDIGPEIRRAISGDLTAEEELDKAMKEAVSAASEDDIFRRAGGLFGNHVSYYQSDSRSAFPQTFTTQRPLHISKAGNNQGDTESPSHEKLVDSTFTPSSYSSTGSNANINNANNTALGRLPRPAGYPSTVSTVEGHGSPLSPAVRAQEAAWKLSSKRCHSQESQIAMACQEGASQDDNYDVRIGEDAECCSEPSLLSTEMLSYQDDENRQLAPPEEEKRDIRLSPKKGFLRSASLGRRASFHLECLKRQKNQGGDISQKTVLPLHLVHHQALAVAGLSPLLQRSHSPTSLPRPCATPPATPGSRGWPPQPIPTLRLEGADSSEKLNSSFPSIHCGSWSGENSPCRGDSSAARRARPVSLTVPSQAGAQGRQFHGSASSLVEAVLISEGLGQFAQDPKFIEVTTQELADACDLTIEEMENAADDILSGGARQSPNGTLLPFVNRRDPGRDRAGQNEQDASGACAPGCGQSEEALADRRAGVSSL

Row | Structure (SMILES) | IC50 (Oryctolagus cuniculus [1]) | Relative potency (Oryctolagus cuniculus [2]) | Recovery (Oryctolagus cuniculus [3]) | IC50 [4] | Relative potency (Oryctolagus cuniculus [5]) | IC50 (Oryctolagus cuniculus [6]) | Selectivity index [7]
1 | CC1=NC(C)=C(C(=O)OCCCN2C(=O)c3ccccc3S2(=O)=O)C(c2ccccc2C(F)(F)F)/C1=C(\O)OCC1CCCO1 (stereo not given) | 3.7 nM | 0.8 | – | – | – | – | –
2 | CC1=NC(C)=C(C(=O)OCCCN2C(=O)c3ccccc3S2(=O)=O)C(c2ccccc2[N+](=O)[O-])/C1=C(\O)OCC1CCCO1 (stereo not given) | 6.8 nM | 0.4 | – | – | – | – | –
3 | COCCO/C(O)=C1\C(C)=NC(C)=C(C(=O)OCCN2C(=O)c3ccccc3S2(=O)=O)C1c1ccccc1Cl (stereo not given) | 22.9 nM | 0.1 | 0.5% | – | – | – | –
4 | CC1=NC(C)=C(C(=O)OCN2C(=O)c3ccccc3S2(=O)=O)C(c2cccc([N+](=O)[O-])c2)/C1=C(\O)OCC1CCCCO1 (stereo not given) | – | – | – | 13.3 nM | 0.2 | – | –
5 | CC1=NC(C)=C(C(=O)OCCCN2C(=O)c3ccccc3S2(=O)=O)C(c2cccc(Cl)c2Cl)/C1=C(\O)OC(C)(C)C (stereo not given) | 3.1 nM | 0.2 | – | – | – | – | –
6 | CC1=NC(C)=C(C(=O)OCN2C(=O)c3ccccc3S2(=O)=O)C(c2ccccc2Cl)/C1=C(\O)OCC1CCCO1 (stereo not given) | – | – | – | 10.1 nM | 0.3 | – | –
7 | CO/C(O)=C1\C(C)=NC(C)=C(C(=O)OCN2C(=O)c3ccccc3S2(=O)=O)C1c1cccc(Cl)c1Cl (stereo not given) | – | – | – | 5.1 nM | 0.6 | – | –
8 | CC1=NC(C)=C(C(=O)OCCCN2C(=O)c3ccccc3S2(=O)=O)C(c2cccc([N+](=O)[O-])c2)/C1=C(\O)OC(C)C (stereo not given) | 1 nM | 2.9 | 1.6% | – | – | 210 nM | 205
9 | CC1=NC(C)=C(C(=O)OCCN2C(=O)c3ccccc3S2(=O)=O)C(c2ccccc2C(F)(F)F)/C1=C(\O)OCC1CCCCO1 (stereo not given) | 25.5 nM | 0.1 | – | – | – | – | –
10 | COCCO/C(O)=C1\C(C)=NC(C)=C(C(=O)OCCN2C(=O)c3ccccc3S2(=O)=O)C1c1ccccc1C(F)(F)F (stereo not given) | 1.4 nM | 2.1 | – | – | – | – | –
11 | CC1=NC(C)=C(C(=O)OCCCN2C(=O)c3ccccc3S2(=O)=O)C(c2ccccc2[N+](=O)[O-])/C1=C(\O)OCC1CCCCO1 (stereo not given) | 11.5 nM | 0.3 | – | – | – | – | –
12 | CC1=NC(C)=C(C(=O)OCCCN2C(=O)c3ccccc3S2(=O)=O)C(c2cccc([N+](=O)[O-])c2)/C1=C(\O)OCC1CCCO1 (stereo not given) | 10.5 nM | 0.3 | – | – | – | – | –
13 | CO/C(O)=C1\C(C)=NC(C)=C(C(=O)OCCCN2C(=O)c3ccccc3S2(=O)=O)C1c1cccc([N+](=O)[O-])c1 (stereo not given) | 2.6 nM | 1.1 | – | – | – | – | –
14 | CC1=NC(C)=C(C(=O)OCCN2C(=O)c3ccccc3S2(=O)=O)C(c2cccc(Cl)c2Cl)/C1=C(\O)OCC1CCCO1 (stereo not given) | 2.1 nM | 1.4 | – | – | – | – | –
15 | CCO/C(O)=C1\C(C)=NC(C)=C(C(=O)OCCN2C(=O)c3ccccc3S2(=O)=O)C1c1ccccc1Cl (stereo not given) | 10 nM | 0.3 | – | – | – | – | –
16 | CC1=NC(C)=C(C(=O)OCCN2C(=O)c3ccccc3S2(=O)=O)C(c2ccccc2Cl)/C1=C(\O)OCC1CCCO1 (stereo not given) | 3.5 nM | 0.8 | – | – | – | – | –
17 | CC1=NC(C)=C(C(=O)OCCCN2C(=O)c3ccccc3S2(=O)=O)C(c2cccc(Cl)c2Cl)/C1=C(\O)OCC1CCCCO1 (stereo not given) | 4 nM | 0.7 | – | – | – | – | –
18 | CO/C(O)=C1\C(C)=NC(C)=C(C(=O)OCCN2C(=O)c3ccccc3S2(=O)=O)C1c1cccc([N+](=O)[O-])c1 (stereo not given) | 39.8 nM | 0.1 | – | – | – | – | –
19 | COCCO/C(O)=C1\C(C)=NC(C)=C(C(=O)OCCCN2C(=O)c3ccccc3S2(=O)=O)C1c1ccccc1C(F)(F)F (stereo not given) | 1.4 nM | 2.1 | 18.3% | – | – | 21.8 nM | 16
20 | CO/C(O)=C1\C(C)=NC(C)=C(C(=O)OCCN2C(=O)c3ccccc3S2(=O)=O)C1c1cccc(Cl)c1Cl (stereo not given) | 17.3 nM | 0.2 | – | – | – | – | –
21 | CCO/C(O)=C1\C(C)=NC(C)=C(C(=O)OCCN2C(=O)c3ccccc3S2(=O)=O)C1c1cccc(Cl)c1Cl (stereo not given) | 4 nM | 0.7 | – | – | – | – | –

Row | Structure (SMILES) | IC50 (Oryctolagus cuniculus [1]) | Relative potency (Oryctolagus cuniculus [2]) | Recovery (Oryctolagus cuniculus [3]) | IC50 [4] | Relative potency (Oryctolagus cuniculus [5]) | IC50 (Oryctolagus cuniculus [6]) | Selectivity index [7]
22 | COCCO/C(O)=C1\C(C)=NC(C)=C(C(=O)OCCCN2C(=O)c3ccccc3S2(=O)=O)C1c1cccc([N+](=O)[O-])c1 (stereo not given) | 6.8 nM | 0.4 | – | – | – | – | –
23 | CO/C(O)=C1\C(C)=NC(C)=C(C(=O)OCCCN2C(=O)c3ccccc3S2(=O)=O)C1c1ccccc1Cl (stereo not given) | 1.8 nM | 1.6 | 6.05% | – | – | 140 nM | 77
24 | CCO/C(O)=C1\C(C)=NC(C)=C(C(=O)OCCCN2C(=O)c3ccccc3S2(=O)=O)C1c1ccccc1Cl (stereo not given) | 3.9 nM | 0.7 | – | – | – | – | –
25 | COCCO/C(O)=C1\C(C)=NC(C)=C(C(=O)OCCCN2C(=O)c3ccccc3S2(=O)=O)C1c1ccccc1Cl (stereo not given) | 2.9 nM | 1 | – | – | – | – | –
26 | COCCO/C(O)=C1\C(C)=NC(C)=C(C(=O)OCCN2C(=O)c3ccccc3S2(=O)=O)C1c1cccc([N+](=O)[O-])c1 (stereo not given) | 28.8 nM | 0.1 | – | – | – | – | –
27 | CC1=NC(C)=C(C(=O)OCCCN2C(=O)c3ccccc3S2(=O)=O)C(c2ccccc2Cl)/C1=C(\O)OC(C)C (stereo not given) | 1.3 nM | 2.2 | – | – | – | 48 nM | 37
28 | CC1=NC(C)=C(C(=O)OCCN2C(=O)c3ccccc3S2(=O)=O)C(c2ccccc2[N+](=O)[O-])/C1=C(\O)OC(C)(C)C (stereo not given) | 0.7 nM | 4.1 | 0.2% | – | – | 28.5 nM | 41
29 | CCO/C(O)=C1\C(C)=NC(C)=C(C(=O)OCCCN2C(=O)c3ccccc3S2(=O)=O)C1c1cccc([N+](=O)[O-])c1 (stereo not given) | 1.9 nM | 1.5 | – | – | – | – | –
30 | CC1=NC(C)=C(C(=O)OCCN2C(=O)c3ccccc3S2(=O)=O)C(c2cccc(Cl)c2Cl)/C1=C(\O)OCC1CCCCO1 (stereo not given) | 11.1 nM | 0.3 | – | – | – | – | –
31 | CC1=NC(C)=C(C(=O)OCCCN2C(=O)c3ccccc3S2(=O)=O)C(c2ccccc2Cl)/C1=C(\O)OCC1CCCO1 (stereo not given) | 7.1 nM | 0.4 | – | – | – | – | –
32 | CC1=NC(C)=C(C(=O)OCCCN2C(=O)c3ccccc3S2(=O)=O)C(c2ccccc2C(F)(F)F)/C1=C(\O)OC(C)C (stereo not given) | 2.7 nM | 1.1 | – | – | – | – | –
33 | COCCO/C(O)=C1\C(C)=NC(C)=C(C(=O)OCCN2C(=O)c3ccccc3S2(=O)=O)C1c1cccc(Cl)c1Cl (stereo not given) | 7 nM | 0.4 | – | – | – | – | –
34 | CC1=NC(C)=C(C(=O)OCCCN2C(=O)c3ccccc3S2(=O)=O)C(c2ccccc2Cl)/C1=C(\O)OCC1CCCCO1 (stereo not given) | 7 nM | 0.4 | – | – | – | – | –
35 | CC1=NC(C)=C(C(=O)OCCN2C(=O)c3ccccc3S2(=O)=O)C(c2ccccc2Cl)/C1=C(\O)OC(C)C (stereo not given) | 3.1 nM | 0.9 | – | – | – | – | –
36 | CO/C(O)=C1\C(C)=NC(C)=C(C(=O)OCCCN2C(=O)c3ccccc3S2(=O)=O)C1c1ccccc1[N+](=O)[O-] (stereo not given) | 1.5 nM | 1.9 | 18.8% | – | – | 120 nM | 80
37 | CC1=NC(C)=C(C(=O)OCCN2C(=O)c3ccccc3S2(=O)=O)C(c2ccccc2Cl)/C1=C(\O)OC(C)(C)C (stereo not given) | 4.5 nM | 0.6 | – | – | – | – | –
38 | CC1=NC(C)=C(C(=O)OCCN2C(=O)c3ccccc3S2(=O)=O)C(c2ccccc2C(F)(F)F)/C1=C(\O)OCC1CCCO1 (stereo not given) | 2.5 nM | 1.2 | – | – | – | – | –
39 | COCCO/C(O)=C1\C(C)=NC(C)=C(C(=O)OCCCN2C(=O)c3ccccc3S2(=O)=O)C1c1ccccc1[N+](=O)[O-] (stereo not given) | 2.7 nM | 1.1 | – | – | – | – | –
40 | CCO/C(O)=C1\C(C)=NC(C)=C(C(=O)OCCCN2C(=O)c3ccccc3S2(=O)=O)C1c1ccccc1[N+](=O)[O-] (stereo not given) | 2.6 nM | 1.1 | – | – | – | – | –
41 | CCO/C(O)=C1\C(C)=NC(C)=C(C(=O)OCCN2C(=O)c3ccccc3S2(=O)=O)C1c1cccc([N+](=O)[O-])c1 (stereo not given) | 2.6 nM | 1.1 | – | – | – | – | –
42 | CCO/C(O)=C1\C(C)=NC(C)=C(C(=O)OCCCN2C(=O)c3ccccc3S2(=O)=O)C1c1ccccc1C(F)(F)F (stereo not given) | 0.8 nM | 3.6 | 1.2% | – | – | 124 nM | 163
